# Source: PubChem BioAssay
# SR-BI DiI-HDL act = enhances SR-BI lipid uptake from DiI-HDL; CHO ldlA[mSR-BI] cells, DiI-HDL uptake fluorescence, 3 h; 100 = double the neutral-control signal; activation, % at 12.5 µM; actives 0.096% (n = 320,000);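 active = mean replicate activation of at least 60% and every replicate at or above 60%; inconclusive = mean or all-replicate condition met, but not both; inactive = mean below 60% and not all replicates reaching 60%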;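 also: 0% = median plate neutral-control signal and 100% = twice that signal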
#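 Assay system: CHO ldlA[mSR-BI] cells, LDL receptor-null, SR-BI overexpressing; medium: Ham's F12 with 0.5% BSA, HEPES 25 mM, pH 7.4; also added: DiI-HDL 10 µg/mL; timing: 3 h uptake period with compound, 37 °C; signal: DiI fluorescence, bottom read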
# Calb FLC = affects C. albicans growth with fluconazole | C. albicans CaCi-2 + fluconazole, Alamar Blue growth, 48 h | growth inhibition, % (concentration not given with the values) | actives 0.57% (n = 300,000) | AID 1979;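 active = growth inhibition above about 58% in most replicates, limit read from the data, passing the limit was not always enough; inconclusive = exactly half the replicates above a set limit; inactive = most replicates below a set limit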;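 also: all wells also contain fluconazole at 8 µg/ml as a sub-toxic cotreatment; 0% = median of DMSO wells and 100% = median of geldanamycin control wells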
# Insulin prom up = MIN6 insulin promoter up-regulation; AID 1625; MIN6 insulin promoter-GFP reporter, high-content imaging; hits give high values; z-score at 5 µM; actives 0.3% (n = 190,000);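 active = z-score above 3 at 5 µM with at least 500 cells counted in the well; inconclusive = wells under 500 cells, flagged as cytotoxic or low count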
# MIN6 prolif = induces beta-cell replication in MIN6 cells; MIN6 cells proliferation, ATPlite luminescence, 48 h; cells starved in 0.2% serum; 100% = growth in 10% serum; proliferation, % at 10 µM; actives 0.29% (n = 330,000);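 active = compounds whose signal lies at least 3.5 SD above the mean of all wells on their plate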;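 also: 0% = DMSO-treated cells in low-serum medium and 100% = 10% serum control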
# SR-BI HDL uptake = inhibitors of mouse SR-BI mediated HDL lipid uptake; Q61009; ldlA[mSR-BI] CHO cells, DiI-HDL uptake fluorescence, 3 h; inhibition, % at 12.5 µM; actives 0.96% (n = 320,000); AID 488896;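 active = mean replicate inhibition of at least 70% and a set share of replicates each scoring 70 or more; inconclusive = meets just one of the two criteria; inactive = fails both criteria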;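 also: 0% = median of neutral control wells and 100% = median of positive control wells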
# m5-HT2A agonist = agonists of mouse serotonin 5-HT2A receptor (HTR2A) | AID 624169 | activation, % at 7.6 µM | CHO-K1 mHTR2A beta-arrestin complementation, luminescence; percent of 30 µM serotonin response | P35363 | actives 0.66% (n = 360,000);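 active = activation above a run cutoff, the mean activation of all tested compounds plus 3 SD, cut at about 14% in these data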;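 also: 0% = plate median of compound wells and 100% = 30 µM serotonin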
# OPRM1 ag = counter-screen for mouse HTR2A agonists: human mu opioid receptor agonists; actives 5.3% (n = 2,300); U2OS OPRM1 beta-arrestin PathHunter, luminescence; DMSO 0%, DAMGO 9.3 µM 100%; shares compounds with m5-HT2A agonist; activation, % at 9.3 µM;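 active = mean activation above the mean of DMSO-only wells plus 3 SD, cut at about 0.5% in these data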
# Target sequence (P35372 whole entry, looked up): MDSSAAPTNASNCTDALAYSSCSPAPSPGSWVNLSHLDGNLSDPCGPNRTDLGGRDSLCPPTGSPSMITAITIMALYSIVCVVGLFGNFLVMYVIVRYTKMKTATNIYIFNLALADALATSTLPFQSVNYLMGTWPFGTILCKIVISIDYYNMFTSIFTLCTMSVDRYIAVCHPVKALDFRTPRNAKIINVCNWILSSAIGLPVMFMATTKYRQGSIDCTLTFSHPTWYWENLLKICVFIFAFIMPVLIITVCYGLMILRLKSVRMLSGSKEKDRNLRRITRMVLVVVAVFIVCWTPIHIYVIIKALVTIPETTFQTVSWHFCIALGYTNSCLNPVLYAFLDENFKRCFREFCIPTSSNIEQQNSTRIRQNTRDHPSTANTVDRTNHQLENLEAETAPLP
# m5-HT2A ag conf = confirmation of mouse HTR2A serotonin receptor agonists. shares compounds with m5-HT2A agonist. CHO-K1 PathHunter beta-arrestin recruitment, luminescence; DMSO 0%, 30 µM serotonin 100%. activation, % at 7.6 µM. actives 19% (n = 2,300). AID 624381;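 active = mean activation across triplicates above the hit threshold derived in the original primary screen, cut at about 15% in these data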
# Starred values were filed as active, the others as inactive; ? = inconclusive; . = no result shown; ! = not active in a repeat. This is a sample that favours compounds with a hit; in the whole collection about 2.4% have one here.
SMILES,SR-BI DiI-HDL act,Calb FLC,Insulin prom up,MIN6 prolif,SR-BI HDL uptake,m5-HT2A agonist,OPRM1 ag,m5-HT2A ag conf
CC(=O)c1sc(NC(=O)c2ccc(Cl)cc2)nc1C,.,3,0.05,0,.,-2,.,.
COc1ccc(COC(=O)C2=C(C)NC(=O)NC2c2cccc(Br)c2)cc1 (stereo not given),-16,4,.,-3,16,16*,0,16*
CN1CCC[C@H]1c1cccnc1,15,-1,.,-3,-15,38*!,0,-4
CC(=O)NCc1ccc2[nH]c(C)cc2c1,3,-3,2.4,-2,-3,17*,-1,0
COc1cc2oc(=O)cc(CN3CCN(c4ccc(Cl)c(Cl)c4)CC3)c2cc1Cl,.,.,.,.,.,25*,-1,9
C=CCn1c(SCC(=O)NCC2CCCO2)nc2sc(CC)cc2c1=O (stereo not given),5,.,.,-3,-5,17*,0,2
CCOC(=O)C1=C(COC(=O)c2ccc(Cl)nc2)NC(=O)NC1C (stereo not given),-16,.,.,.,16,-1,.,.
Cc1ccc(C)c(-n2c(CNc3ccc(F)cc3)nnc2SCC(N)=O)c1,-6,4,0.11,0,6,18*,-1,-4
CC(/C=N/n1c(-c2ccncc2)n[nH]c1=S)=C\c1ccco1,2,-2,0.09,9,-2,20*,-1,-3
COc1ccc(N2CC(C(=O)Nc3cccc(S(=O)(=O)N4CCCC4)c3)CC2=O)c(OC)c1 (stereo not given),-18,6,.,-3,18,-4,.,.
O=C(Cc1c(F)cccc1Cl)N1CCN(S(=O)(=O)c2cccc(F)c2)CC1,-1,2,.,-2,1,14*,0,-2
Cc1cc(Cl)cc(C)c1OCCOCCNCc1ccccc1,12,-5,.,-5,-12,-6,.,.
CCOC(=O)[C@H]1[C@H]2COc3ccccc3[C@@H]2N2C(=O)c3cc(F)ccc3NC(=O)[C@@]12C,18,.,.,-2,-18,0,.,.
C(=N\Nc1nc(N2CCCC2)nc(N2CCCC2)n1)/c1cccnc1,4,-8,-0.52,-1,-4,15*,0,-1
C=CCN(CC=C)CCOc1cccc2ccccc12,-22,-30,0.02,0,22,14*,0,23*
CCN(CC(=O)NC1CC1)S(=O)(=O)c1ccccc1,8,2,.,1,-8,3,.,.
O=C(c1ccc(N2C(=O)CCC2=O)cc1)N1CCCSC1=Nc1ccccc1,.,.,.,.,.,0,.,.
CC(=O)NCc1nc2ccccc2n1C(C)C,5,2,-0.19,-3,-5,18*,0,-3
CCOC(=O)c1cc(-c2ccc(C#N)cc2)nc2c1c(C)nn2CCC#N,-63,5,-0.36,3,63,0,.,.
COc1cc2c(cc1OC)-c1nnc(C)n1C(C)(C)C2,8,3,-1.4,0,-6,-1,.,.
CCN1C(=O)[C@H]2[C@@H](c3ccc(OC)cc3)N3C(=O)CN(CCOC)C(=O)[C@@]3(Cc3ccccc3)[C@H]2C1=O,6,-8,.,2,-6,5,.,.
CCc1cc2c(=O)oc(-c3ccc(Br)cc3)nc2s1,22,8,.,-2,-22,-8,.,.
CC(=O)Nc1ccc(NC(=O)c2cc(-n3cnnc3)ccc2Cl)cc1,-16,5,-0.06,-1,16,16*,0,-4
Cc1ccc2c(c1)S(=O)(=O)N(C)C(c1ccccc1)=C2,-10,.,.,.,10,-3,.,.
CC(CCc1ccccc1)NC(=O)c1ccccc1Cl (stereo not given),9,-8,.,0,-9,24*,0,-4
SMILES,SR-BI DiI-HDL act,Calb FLC,Insulin prom up,MIN6 prolif,SR-BI HDL uptake,m5-HT2A agonist,OPRM1 ag,m5-HT2A ag conf
Cc1ccsc1C(=O)N1CCCC(C)(C(=O)O)C1 (stereo not given),.,.,.,.,.,15*,0,-2
COc1ccc(N(C)S(=O)(=O)c2cccc(C(=O)Nc3nc(C)c(C(C)=O)s3)c2)cc1,-42,.,.,-3,42,16*,0,5
O=C1Nc2ccccc2-c2nnnn2C1N1CCCCC1 (stereo not given),.,.,.,.,.,-1,.,.
OC(c1ccc(F)cc1)c1nc(-c2cccc(C(F)(F)F)c2)cs1 (stereo not given),.,.,.,.,.,23*,0,-6
Cn1cccc1C(=O)Nc1ccc(N2CCOCC2)cc1,-9,.,.,-5,9,15*,0,2
O=C(c1cccc(S(=O)(=O)NCc2ccccc2)c1)N1CCCCC1,6,-9,.,1,-6,19*,0,3
CCN(C(=O)CSc1nnc(-c2ccccc2C)n1C)c1c(N)n(Cc2ccccc2)c(=O)[nH]c1=O,21,.,.,0,-21,14*,0,-2
COc1cc(OC)c(OC)cc1/C=C1\CCC/C(=C\c2cc(OC)c(OC)cc2OC)C1=O,-44,9,.,-5,44,2,.,.
COc1c(C)cc(C(O)c2ncc(-c3ccc(C(F)(F)F)cc3)[nH]2)cc1C (stereo not given),.,.,.,.,.,0,.,.
Cc1nn(C)cc1S(=O)(=O)Nc1ccccc1Br,17,.,.,1,-17,3,.,.
CCOC(=O)C1CCN(C(=O)CN2C(=O)CSc3ccc(S(=O)(=O)N4CCOCC4)cc32)CC1,-1,3,.,-4,1,35*,0,-1
CC1CN(C)C(C)c2c1oc1ccc([N+](=O)[O-])cc21 (stereo not given),-3,-11,-0.23,-3,3,22*,0,4
CS(=O)(=O)c1ccc2nc(NC(=O)c3ccc(Cl)cc3)sc2c1,-23,16,.,-1,23,18*,0,3
CC(C)NC(=O)N(C)C[C@H]1Oc2cc(C#Cc3ccc(F)cc3)ccc2S(=O)(=O)N([C@H](C)CO)C[C@H]1C,.,.,.,.,.,41*,-1,24*
c1cncc(CNc2nc(N3CCOCC3)nc(N3CCOCC3)n2)c1,3,-7,-0.87,0,-3,16*,0,-5
CC(=O)c1ccc(C(=O)Nc2nnc(-c3ccc(Cl)cc3)o2)cc1,9,-21,0.66,-5,-9,24*,0,-2
